A selection: hits, their analogues and other compounds. The true share with any hit is near 1.8%.
zVAD death inh: inhibitors of zVAD-triggered necroptosis, primary screen, L929 cells | actives 0.38% (n = 220,000) | AID 1377, 2008 | viability rescue, % at 10 µM | L929 zVAD necroptosis rescue, ATP luminescence, 24 h; with zVAD 60 µM;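 active means activation, scaled between plate controls, above about 75%, limit read from the data; inactive means activation under that limit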;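 further: 0% = zVAD with DMSO and 100% = DMSO alone without zVAD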
TNF necrop inh: inhibitors of TNF-alpha triggered necroptosis, primary screen, cell-based, Jurkat FADD-/-, single concentration; Jurkat FADD-/- TNF necroptosis rescue, ATP luminescence, 24 h; 0 = TNF only, 100 = no-TNF cells; activation (protection from cell death), % at 10 µM; actives 0.068% (n = 220,000);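 active means activation, meaning protection from cell death, of at least 50% relative to plate controls; inactive means activation below 50%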;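 further: necroptosis triggered by 40 ng/mL TNF-alpha added together with compound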
Autophagy HCS: autophagy modulators in MEF cells, primary screen, imaging, high-content, MEF GFP-LC3. MEF GFP-LC3 puncta imaging; test concentration mostly 10 µM. calls only at 10 µM (by protocol). actives 0.98% (n = 190,000). AID 463193, 2010;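 active means percentage of spot-positive cells more than 3 SD above its plate mean, without a fluorescence outlier flag or 80% toxicity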;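 further: spot-positive cell cutoff set from DMSO-treated cells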
MDM2 E3 inh: MDM2-luciferase reporter signal enhancers, primary screen, MDM2 E3 ligase inhibitor project, cell-based, luminescence, 1536-well. E3 ubiquitin-protein ligase Mdm2 (Homo sapiens), Q00987. actives 0.11% (n = 210,000). cell-based MDM2 ubiquitination luciferase reporter, 2 h; 0 = plate control, 100 = twice control, blank-subtracted. signal enhancement, % at 5 µM;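 active means signal enhancement of 30% or more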;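 further: luminescence tracks abundance of the self-degrading MDM2-luciferase fusion protein; higher signal means inhibition of MDM2 E3 ligase activity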
Target sequence (Q00987 whole entry, looked up, the tested form may be a part): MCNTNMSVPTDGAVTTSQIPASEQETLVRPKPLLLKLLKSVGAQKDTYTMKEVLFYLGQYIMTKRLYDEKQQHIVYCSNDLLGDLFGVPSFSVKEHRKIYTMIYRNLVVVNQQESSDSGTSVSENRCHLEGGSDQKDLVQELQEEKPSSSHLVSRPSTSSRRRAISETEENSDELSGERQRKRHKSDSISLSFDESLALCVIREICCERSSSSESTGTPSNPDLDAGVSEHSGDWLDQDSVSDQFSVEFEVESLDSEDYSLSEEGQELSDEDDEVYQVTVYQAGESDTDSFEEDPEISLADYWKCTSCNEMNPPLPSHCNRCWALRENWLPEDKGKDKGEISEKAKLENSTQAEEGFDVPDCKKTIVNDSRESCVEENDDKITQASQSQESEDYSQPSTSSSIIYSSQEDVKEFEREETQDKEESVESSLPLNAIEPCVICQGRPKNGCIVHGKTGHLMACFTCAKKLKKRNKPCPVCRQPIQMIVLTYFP
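Assay system: stable mammalian line carrying autodegrading MDM2–luciferase fusion reporter; Input: 2000 cells in each well; Compound dosing: single-point 5 µM; Schedule: 2 h compound exposure at 37 °C; Signal: SteadyLite luciferase luminescence after 15 min room-temperature reagent incubation; Evaluation: % luminescence enhancement versus blank-corrected plate control mean; Benchmarks: plate controls and plate blanks.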
Dynein cargo inh: inhibitors of GR-EGFP nuclear translocation, primary screen, dynein cargo transport inhibitor project, imaging, high-content, 3617.4 mouse cells; test concentration mostly 20 µM; stimulated with dexamethasone, 1 µM; hits give low values; z-score, hits read low; actives 0.47% (n = 220,000);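 active means plate z-score of nuclear minus cytoplasmic receptor signal below a set negative limit, without overly bright fluorescence or cell loss, cut at about -3.5 in these data, passing the limit was not always enough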;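 further: z-score of nuclear minus cytoplasmic ring GR-EGFP intensity difference per well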
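Buffer or medium: tet-free, stripped-serum medium; Also added: dexamethasone, 1.0 µM final; Technique: high-content fluorescence imaging after fixation; Times: 48 h induction, 1 h compound, 30 min dex at 37 °C; Read-out: per-cell GR-EGFP intensity, nucleus versus surrounding cytoplasmic ring, well-averaged.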
zVAD death conf: inhibitors of zVAD-triggered necroptosis in L929, confirmation, L929 cells, duplicate runs. activation (protection from necroptosis), % at 10 µM. actives 16% (n = 760). L929 zVAD-induced necroptosis rescue, ATP luminescence, 24 h. shares compounds with zVAD death inh;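 active means mean protection from necroptosis of at least 50% over duplicate tests; inactive means mean protection below 50%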;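 further: 0% = cells with zVAD alone and 100% = vehicle cells without zVAD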
The depositor's hits bear a star.

How did CC(C)C(NS(=O)(=O)c1ccc2c(c1)OCCCO2)C(=O)O (stereo unspecified) do in these assays?
zVAD death inh: 1; TNF necrop inh: 0; Autophagy HCS: inactive; MDM2 E3 inh: -12; Dynein cargo inh: -0.38

Results for COc1cccc(OCC(=O)O/N=C(\N)c2ccc(OC)c(OC)c2)c1 ?
zVAD death inh: 0; TNF necrop inh: 1; Autophagy HCS: inactive; MDM2 E3 inh: -5; Dynein cargo inh: -0.86

Results for Cc1ccc(C(=O)NCCNS(C)(=O)=O)cc1 ?
zVAD death inh: 1; TNF necrop inh: 2; Autophagy HCS: inactive; MDM2 E3 inh: -10; Dynein cargo inh: 1.1

How did O=C1c2ccccc2C(=O)N1Cc1cc(-c2ccc(Cl)cc2)no1 do in these assays?
zVAD death inh: 0; TNF necrop inh: -1; Autophagy HCS: inactive

What do the screens show for `COc1cc(/C=N/Nc2ccc(C(F)(F)F)cn2)cc(OC)c1O`?
zVAD death inh: 81*; TNF necrop inh: 36; Autophagy HCS: inactive; MDM2 E3 inh: -20; Dynein cargo inh: -0.71; zVAD death conf: 75*

What do the screens show for `c1ccc(-c2csc3ncnc(NCc4ccccn4)c23)cc1`?
zVAD death inh: 78*; TNF necrop inh: -11; MDM2 E3 inh: -16; Dynein cargo inh: 0.51; zVAD death conf: 4

How did COc1ccc(N(C(=O)c2cnccn2)C(C(=O)NC2CCCCC2)c2ccc(O)cc2)cc1 (stereo unspecified) do in these assays?
zVAD death inh: 2; TNF necrop inh: -2; Autophagy HCS: inactive; MDM2 E3 inh: -7; Dynein cargo inh: 0.013

How did CCN(CC)CCOc1c(Br)ccc2c1sc1nc3n(c(=O)c12)CCC3 do in these assays?
zVAD death inh: 81*; TNF necrop inh: -6; Autophagy HCS: inactive; MDM2 E3 inh: -8; Dynein cargo inh: -0.84; zVAD death conf: 21

Results for Cn1nnnc1SCc1ccc(C(=O)Nc2nccs2)cc1 ?
zVAD death inh: 92*; TNF necrop inh: 43; Autophagy HCS: inactive; MDM2 E3 inh: -32; Dynein cargo inh: -0.38; zVAD death conf: 88*

How did O=C(Cn1nnc(-c2ccncc2)n1)Nc1ccc2c(c1)CCC2 do in these assays?
zVAD death inh: 81*; TNF necrop inh: 1; Autophagy HCS: inactive; MDM2 E3 inh: 13; Dynein cargo inh: -0.088; zVAD death conf: 39

Results for O=C(COC(=O)c1ccc(S(=O)(=O)N2CCCC2)cc1)NCc1cccs1 ?
zVAD death inh: 0; TNF necrop inh: 0; Autophagy HCS: inactive; MDM2 E3 inh: 12; Dynein cargo inh: 1.6

Results for CCN1C(=O)[C@H]2[C@H]3[C@H](O)[C@H](O)C/C(=N\OC[C@@H](C)[C@H](OCc4ccccc4)C(C)C)[C@@H]3CC[C@H]2C1=O ?
zVAD death inh: 1; TNF necrop inh: -1; Autophagy HCS: inactive; Dynein cargo inh: -0.31

Results for c1ccc(-c2oc3ncnc(NCCCN4CCOCC4)c3c2-c2ccccc2)cc1 ?
zVAD death inh: 71; TNF necrop inh: 1; Autophagy HCS: inactive; MDM2 E3 inh: -24; Dynein cargo inh: -0.62

How did C/C(=N\OCc1ccccc1C#N)c1cc2ccccc2o1 do in these assays?
zVAD death inh: 0; TNF necrop inh: 0; Autophagy HCS: inactive; MDM2 E3 inh: 0; Dynein cargo inh: 1.8

Results for CC(C)(C)c1ccc(/C=N/N2CCN(c3ccccn3)CC2)cc1 ?
zVAD death inh: 82*; TNF necrop inh: 10; MDM2 E3 inh: -3; Dynein cargo inh: 0.0022; zVAD death conf: 31

Screening data from PubChem.
